Experimental findings from ChEMBL document CHEMBL1143047, “Aminoglycoside antibiotic derivatives: preparation and evaluation of toxicity on cochlea and vestibular tissues and antimicrobial activity” (Bioorg Med Chem, 2007) are described below.

Series [1] concerns Pseudomonas aeruginosa. Nature of the series: Antimicrobial activity against Pseudomonas aeruginosa ATCC 27853 at 15 mg/ml after 24 hrs by micro dilution method. Format: functional, organism-based. The essentials: (§1)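 Broth microdilution with about 5 × 10^4 CFU/mL per well. Compounds were dissolved in sterile water or in 10% DMSO/water and tested at 15 mg/mL in duplicate. Incubation was 24 h at 35 °C. Growth was scored qualitatively by medium turbidity (growth or no growth) against an inoculated-medium positive control and a medium-only negative control.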

For series [2], the species on record is Cavia porcellus. Nature of the series: Ototoxicity assessed as cochlear inner cells damage in Albino guinea pig with transtympanic application in right ear relative to left ear control. Format: toxicity, organism-based. Further details: concentration or dose not given beside the values. Particulars: other. The gist of the method:
(§2)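 Albino guinea pigs (400–600 g) screened by Preyer reflex and otoscopy, with DPOAE/BEAP thresholds up to 5 dB in both ears under ketamine 65 mg/kg. Right ear got a transtympanic sample (0.08–0.10 mL, 0.22 mmol/mL, in water or DMSO); left ear got saline or DMSO; 06 animals. Cochlear hair cells and vestibule (semicircular channels, utriculus, sacculus) scored by SEM after glutaraldehyde/osmium fixation.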

Series [3] relates to Micrococcus luteus. Nature of the series: Antimicrobial activity against Micrococcus luteus ATCC 9341 at 15 mg/ml after 24 hrs by micro dilution method. Format: functional, organism-based. The gist of the method:
as §1

The species named for series [4] is Cavia porcellus. Nature of the series: Ototoxicity assessed as vestibular damage in Albino guinea pig with transtympanic application in right ear relative to left ear control. Format: toxicity, organism-based. Further details: concentration or dose not given beside the values. Particulars: in vivo, other. The essentials: as §2
For series [5], the system named is Escherichia coli. Nature of the series: Antimicrobial activity against Escherichia coli ATCC 25922 at 15 mg/ml after 24 hrs by micro dilution method. Format: functional, organism-based. The gist of the method:
as §1

The subject of series [6] is Staphylococcus aureus. Nature of the series: Antimicrobial activity against Staphylococcus aureus ATCC 6538 at 15 mg/ml after 24 hrs by micro dilution method. Format: functional, organism-based. The essentials:
as §1

In series [7] the test system is Staphylococcus epidermidis. Nature of the series: Antimicrobial activity against Staphylococcus epidermidis ATCC 12228 at 15 mg/ml after 24 hrs by micro dilution method. The format is functional, organism-based. The essentials:
as §1

Series [8] is filed under the species Cavia porcellus. Nature of the series: Ototoxicity assessed as cochlear outer cells damage in Albino guinea pig with transtympanic application in right ear relative to left ear control. Also noted: concentration or dose not given beside the values. Particulars: other. The format is toxicity, organism-based. The gist of the method:
as §2

The source made the active and inactive calls.

On to `NC[C@H]1O[C@H](O[C@H]2[C@H](O)[C@@H](O)[C@H](N)C[C@@H]2N)[C@H](N)[C@@H](O)[C@@H]1O` [NEAMINE], for which the result in series [1], in series [3], in series [5], in series [6] and in series [7] was Active. In addition, the Activity in series [2] came to 0%; in series [4] it was 100%; in series [8] it was 100%.

For the molecule `COC1OC[C@@H](O)[C@@H](O[C@H]2O[C@@H](CN)[C@@H](O)[C@H](O)[C@H]2N)[C@H]1O` (some centres undefined) [METHYL-NEOBIOSAMINIDE B], the result in series [1], in series [3], in series [5], in series [6] and in series [7] was Active. Also, the Activity in series [2] was 0%; in series [4], 100%; in series [8] it was 0%.

`COc1ccc(/C=N\[C@H]2[C@@H](O[C@@H]3[C@@H](O)[C@H](O)[C@@H](/N=C/c4ccc(OC)cc4)C[C@H]3/N=C/c3ccc(OC)cc3)O[C@H](C/N=C/c3ccc(OC)cc3)[C@@H](O)[C@@H]2O)cc1`: the Activity is listed as 100% in series [2], 0% in series [4] and 0% in series [8].

On to `COC(=O)NC[C@H]1O[C@H](O[C@@H]2[C@@H](O)[C@H](O)[C@@H](NC(=O)OC)C[C@H]2NC(=O)OC)[C@H](NC(=O)OC)[C@@H](O)[C@@H]1O`, for which the Activity in series [2], in series [4] and in series [8] was 0% in each case.

Regarding `NC[C@@H]1O[C@H](O[C@H]2[C@@H](O)[C@H](O[C@@H]3[C@@H](O)[C@H](N)C[C@H](N)[C@H]3O[C@H]3O[C@H](CN)[C@@H](O)[C@H](O)[C@H]3N)O[C@@H]2CO)[C@H](N)[C@@H](O)[C@@H]1O` [FRAMYCETIN], the outcome in series [1], in series [3], in series [5], in series [6] and in series [7] was Active. The Activity in series [2] was 0%; in series [4] it was 50%; in series [8], 100%.

With `O=C(NC[C@H]1O[C@H](O[C@@H]2[C@@H](O)[C@H](O)[C@@H](NC(=O)OCc3ccccc3)C[C@H]2NC(=O)OCc2ccccc2)[C@H](NC(=O)OCc2ccccc2)[C@@H](O)[C@@H]1O)OCc1ccccc1`, the Activity in series [2] was found to be 0%; in series [4], 0%; in series [8] it was 100%.

For `CC(=O)NC[C@H]1O[C@H](O[C@@H]2[C@@H](O)[C@H](O)[C@@H](NC(C)=O)C[C@H]2NC(C)=O)[C@H](NC(C)=O)[C@@H](O)[C@@H]1O`, the result in series [1] was inactive. In addition, the Activity in series [2], in series [4] and in series [8] was 0% each time. Further, the outcome in series [3], in series [5], in series [6] and in series [7] was Active.

Take `N[C@@H]1C[C@H](N)[C@@H](O)[C@H](O)[C@H]1O`: the outcome in series [1], in series [5], in series [6] and in series [7] was inactive. For the same molecule, the Activity in series [2], in series [4] and in series [8] was 0% throughout. Moreover, in series [3], the outcome was Active.
